Key:
[1] = biological target: T1, GABA-A receptor; alpha-3/beta-3/gamma-2 (Homo sapiens) (UniProt P18507+P28472+P34903); experiment: Efficacy against recombinant human GABAA alpha-3 receptor plus beta3gamma2 expressed in L(tk-) cells by modulation of chloride ion flux relative to chlordiazepoxide; type: functional, cell-based
Outline: (§1)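 Same L(tk-) lines expressing beta3gamma2 with alpha1 or alpha3. 36Cl ion flux evoked by an EC20-equivalent concentration of GABA, measured in the presence of about 1000 x Ki of test compound. Efficacy expressed relative to the maximal chlordiazepoxide response (1.00). Mean of at least seven independent experiments.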

[2] = biological target: T2, GABA-A receptor; alpha-1/beta-3/gamma-2 (Homo sapiens, UniProt P14867+P18507+P28472); experiment: Displacement of [3H]Ro 15-1788 from recombinant human GABAA alpha-1 receptor plus beta3gamma2 expressed in L(tk-) cells; type: cell-based
T2 sequence (P14867 whole entry): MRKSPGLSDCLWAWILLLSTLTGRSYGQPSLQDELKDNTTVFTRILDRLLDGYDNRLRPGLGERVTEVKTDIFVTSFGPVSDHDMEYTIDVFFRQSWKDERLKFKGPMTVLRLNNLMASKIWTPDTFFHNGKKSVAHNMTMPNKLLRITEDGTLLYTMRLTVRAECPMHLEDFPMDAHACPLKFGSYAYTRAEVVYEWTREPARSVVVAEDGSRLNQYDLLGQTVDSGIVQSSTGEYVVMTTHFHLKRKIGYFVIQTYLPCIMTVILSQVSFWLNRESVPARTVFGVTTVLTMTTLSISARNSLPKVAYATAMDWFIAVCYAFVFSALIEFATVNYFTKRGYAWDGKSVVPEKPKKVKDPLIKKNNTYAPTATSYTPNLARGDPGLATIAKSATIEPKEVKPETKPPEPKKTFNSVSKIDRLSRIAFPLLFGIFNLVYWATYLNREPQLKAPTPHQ
T2 sequence (P18507 whole entry): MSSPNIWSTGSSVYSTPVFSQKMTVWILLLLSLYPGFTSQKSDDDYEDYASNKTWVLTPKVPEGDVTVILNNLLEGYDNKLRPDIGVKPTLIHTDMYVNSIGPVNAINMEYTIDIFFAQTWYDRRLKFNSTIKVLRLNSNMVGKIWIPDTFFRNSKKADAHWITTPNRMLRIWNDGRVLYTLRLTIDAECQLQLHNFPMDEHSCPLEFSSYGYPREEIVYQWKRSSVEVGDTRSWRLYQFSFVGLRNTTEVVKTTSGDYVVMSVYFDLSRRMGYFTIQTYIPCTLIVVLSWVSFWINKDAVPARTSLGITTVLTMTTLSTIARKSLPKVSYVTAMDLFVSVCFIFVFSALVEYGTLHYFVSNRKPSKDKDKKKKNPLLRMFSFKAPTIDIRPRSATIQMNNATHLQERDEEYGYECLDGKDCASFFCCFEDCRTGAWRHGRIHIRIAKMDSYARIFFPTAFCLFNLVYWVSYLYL
T2 sequence (P28472 whole entry): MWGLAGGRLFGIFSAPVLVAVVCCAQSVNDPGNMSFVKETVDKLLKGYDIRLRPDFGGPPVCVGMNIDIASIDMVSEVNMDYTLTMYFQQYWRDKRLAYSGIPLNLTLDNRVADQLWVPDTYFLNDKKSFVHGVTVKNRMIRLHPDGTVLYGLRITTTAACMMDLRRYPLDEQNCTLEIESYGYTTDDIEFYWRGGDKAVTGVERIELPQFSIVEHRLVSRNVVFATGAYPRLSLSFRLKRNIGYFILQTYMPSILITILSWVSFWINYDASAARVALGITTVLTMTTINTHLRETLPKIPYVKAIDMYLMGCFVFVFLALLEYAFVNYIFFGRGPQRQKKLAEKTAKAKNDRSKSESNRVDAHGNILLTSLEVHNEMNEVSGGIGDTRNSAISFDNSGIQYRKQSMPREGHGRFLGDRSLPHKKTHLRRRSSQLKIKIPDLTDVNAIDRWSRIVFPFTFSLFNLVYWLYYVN

[3] = biological target: T3, GABA-A receptor; alpha-1/beta-3/gamma-2 (Homo sapiens) (UniProt P14867+P18507+P28472); experiment: Efficacy against recombinant human GABAA alpha1 receptor plus beta-3-gamma-2 expressed in L(tk-) cells by modulation of chloride ion flux relative to chlordiazepoxide; type: functional, cell-based; outline: as §1
[4] = biological target: T4, GABA-A receptor; alpha-2/beta-3/gamma-2 (Homo sapiens, UniProt P18507+P28472+P47869); experiment: Displacement of [3H] Ro15-1788 from recombinant human GABAA alpha2 receptor plus beta-3-gamma-2 expressed in L(tk-) cells; type: cell-based
T4 sequence (P18507 whole entry): T2 sequence (P18507 whole entry)
T4 sequence (P28472 whole entry): T2 sequence (P28472 whole entry)
T4 sequence (P47869 whole entry): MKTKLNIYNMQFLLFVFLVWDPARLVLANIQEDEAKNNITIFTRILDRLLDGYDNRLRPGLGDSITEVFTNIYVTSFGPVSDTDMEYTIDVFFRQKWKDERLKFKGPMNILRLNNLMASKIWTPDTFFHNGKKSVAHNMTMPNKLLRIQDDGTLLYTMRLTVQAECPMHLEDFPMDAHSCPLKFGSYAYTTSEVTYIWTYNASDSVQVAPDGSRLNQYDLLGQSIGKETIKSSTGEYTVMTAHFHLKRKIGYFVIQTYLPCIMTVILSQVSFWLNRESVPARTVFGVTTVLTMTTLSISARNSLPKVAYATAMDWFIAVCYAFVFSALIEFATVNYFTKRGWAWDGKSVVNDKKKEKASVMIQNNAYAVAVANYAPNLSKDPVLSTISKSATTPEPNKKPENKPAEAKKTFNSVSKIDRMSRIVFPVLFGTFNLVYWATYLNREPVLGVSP

[5] = biological target: T3, GABA-A receptor; alpha-1/beta-3/gamma-2 (Homo sapiens); experiment: Efficacy against recombinant human GABAA alpha-1 receptor plus beta3gamma2 expressed in L(tk-) cells by whole cell patch clamp method; type: functional, cell-based
Outline: (§2)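 Whole-cell patch clamp on L(tk-) cells stably expressing the receptor (alpha plus beta3gamma2). GABA applied at an EC20-equivalent concentration. Modulation of the current measured with increasing test concentrations. Efficacy expressed relative to the maximal chlordiazepoxide response (set at 1.00) or as a percentage.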

[6] = biological target: T1, GABA-A receptor; alpha-3/beta-3/gamma-2 (Homo sapiens); experiment: Efficacy against recombinant human GABAA alpha3 receptor plus beta-3-gamma-2 expressed in L(tk-) cells by whole cell patch clamp method relative to chlordiazepoxide; type: functional, cell-based; outline: as §2
[7] = biological target: T3, GABA-A receptor; alpha-1/beta-3/gamma-2 (Homo sapiens); experiment: Efficacy against recombinant human GABAA alpha1 receptor plus beta3gamma2 expressed in L(tk-) cells by whole cell patch clamp method relative to chlordiazepoxide; type: functional, cell-based; outline: as §2
[8] = Half life in rat at 1 mg/kg, […] 1 mg/kg, po; type: ADME, organism-based; settings: in vivo
Outline: (§3)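 Rat pharmacokinetics after dosing at 1 mg/kg iv and 1 mg/kg po. Plasma clearance in mL/min/kg, half-life in h and volume of distribution in L/kg.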

[9] = Plasma clearance in rat at 1 mg/kg, iv or 1 mg/kg, po; type: ADME, organism-based; outline: as §3
[10] = Oral bioavailability in rat at 1 mg/kg, iv or 1 mg/kg, po; type: ADME, organism-based; settings: in vivo
Outline: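 Pharmacokinetics in rat, dog or rhesus after 1 mg/kg iv and 1 mg/kg po dosing. Plasma clearance (mL/min/kg), half-life (h), volume of distribution (L/kg) and oral bioavailability (%) were derived.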

[11] = Volume of distribution in rat at 1 mg/kg, iv or 1 mg/kg, po; type: ADME, organism-based; settings: in vivo, read-out: Vdss; outline: as §3

Row | Compound | Efficacy [1] [%] | Ki [2] [nM] | Efficacy [3] [%] | Ki [4] [nM] | Efficacy [5] [%] | Efficacy [6] [%] | Efficacy [7] [%] | half-life [8] [h] | clearance [9] [mL/min/kg] | bioavailability [10] [%] | Vd [11] [L/kg]
1 | Cc1cnn2c(-c3cccc(-c4ccccc4C#N)c3)cnc2c1 | 26 | 13 | -20 | 19 | – | – | – | – | – | – | –
2 | Cc1cnn2c(-c3cccc(-c4ccccc4C#N)c3)cnc2n1 | – | 1.5 | – | 1.2 | -21 | 34 | – | – | – | – | –
3 | N#Cc1cc(F)ccc1-c1cc(-c2cnc3nc(C(F)(F)F)cnn23)ccc1F | – | 0.25 | – | 0.8 | -13 | -6 | – | – | – | – | –
4 | CC(C)(O)c1ccn2c(-c3ccc(F)c(-c4cccnc4)c3)cnc2n1 | – | – | – | 4 | – | – | 6 | – | – | – | –
5 | Cc1ccn2c(-c3cccc(-c4ccccc4C#N)c3)cnc2n1 | – | 0.4 | – | 0.4 | – | 69 | 7 | – | – | – | –
6 | CC(C)(O)c1cnn2c(-c3ccc(F)c(-c4c(F)cc(F)cc4C#N)c3)cnc2n1 | – | 0.15 | – | 1 | – | 37 | 0 | 69 | 1 | 64 | 5.8
7 | CCO/N=C(\C)c1ccc2c(c1)ncn2-c1cccc(-c2cccnc2)c1 | – | 2 | – | 14 | – | 99 | 40 | – | – | – | –
8 | CC(C)(O)c1cnn2c(-c3ccc(F)c(-c4ccc(F)cc4C#N)c3)cnc2n1 | – | 1.2 | – | 2.1 | -15 | 43 | – | 38 | 1.1 | – | 3.4
9 | N#Cc1cc(F)ccc1-c1cc(-c2cnc3nc(C(F)(F)F)ccn23)ccc1F | – | – | – | 0.73 | – | 25 | -3 | – | – | – | –
10 | Cc1ccn2c(-c3cccc(-c4ccccc4C#N)c3)cnc2c1 | – | – | – | 3.7 | -10 | 55 | – | – | – | – | –
11 | CN1C(=O)CN=C(c2ccccc2)c2cc(Cl)ccc21 | – | – | – | – | – | 80 | 93 | – | – | – | –

— ChEMBL document CHEMBL1149444, “Discovery of imidazo[1,2-b][1,2,4]triazines as GABA(A) alpha2/3 subtype selective agonists for the treatment of anxiety” (J Med Chem, 2006)
